Assay results: PubChem BioAssay
Active and inactive are the calls of the source.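 Rule for the calls, unless noted: active = potentiation averaged over duplicate wells exceeding buffer-only control mean by more than 3 SD; inactive = the rest.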

Columns and labels:
[1] = nonspecific flux increase, KCNQ1-free cells – parental CHO cells, counter-screen for KCNQ1 potentiator project (AID 493006;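 active = duplicate-averaged activation above buffer control mean plus 5 SD of those controls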); details: parental CHO-K1 cells, FluxOR thallium flux, at 10 µM; stronger effect = higher value
How it was run: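 Assay system: parental CHO-K1 cells lacking KCNQ1, loaded with FluxOR thallium dye; timing: dye 90 min RT, compound 20 min RT; signal: kinetic thallium-flux fluorescence; repeats: duplicate wells per compound, percent values averaged; benchmarks: buffer and R-L3 controls; reagent: Potassium/thallium depolarization pulse; read-out: fluorescence change ratio scaled 0% buffer, 100% R-L3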

[2] = biological target: Potassium voltage-gated channel subfamily KQT member 1 (Homo sapiens) (UniProt P51787); experiment: enhancement of KCNQ1 channel thallium flux – FluxOR thallium flux, CHO cells, duplicates, confirmation (AID 493007); details: KCNQ1 cell line, FluxOR thallium flux fluorescence, at 10 µM; stronger effect = higher value, % of reference activator effect, buffer zero
Sequence of Potassium voltage-gated channel subfamily KQT member 1 (Homo sapiens) (P51787 whole entry, looked up): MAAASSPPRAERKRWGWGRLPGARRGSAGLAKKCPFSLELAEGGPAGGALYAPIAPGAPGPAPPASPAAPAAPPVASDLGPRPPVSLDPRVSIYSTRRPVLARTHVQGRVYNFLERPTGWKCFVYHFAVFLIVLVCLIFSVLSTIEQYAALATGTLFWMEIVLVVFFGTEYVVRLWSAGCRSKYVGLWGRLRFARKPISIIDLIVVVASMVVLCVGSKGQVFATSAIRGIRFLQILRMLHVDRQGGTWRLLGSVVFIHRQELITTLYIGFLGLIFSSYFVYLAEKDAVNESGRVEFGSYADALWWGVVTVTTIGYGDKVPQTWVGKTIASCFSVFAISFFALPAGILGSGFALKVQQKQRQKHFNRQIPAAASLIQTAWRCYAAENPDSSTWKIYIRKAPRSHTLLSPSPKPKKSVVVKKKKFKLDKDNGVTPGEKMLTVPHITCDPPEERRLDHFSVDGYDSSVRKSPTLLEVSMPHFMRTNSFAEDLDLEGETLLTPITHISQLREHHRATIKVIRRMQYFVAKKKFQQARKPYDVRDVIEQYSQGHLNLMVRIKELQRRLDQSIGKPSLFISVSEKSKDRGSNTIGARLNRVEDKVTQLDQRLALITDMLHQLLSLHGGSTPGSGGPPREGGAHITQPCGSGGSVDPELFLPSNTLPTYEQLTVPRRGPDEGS
How it was run: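 material = CHO cells stably expressing the KCNQ1 potassium channel | repeats = duplicate wells per compound | measure = percent activation between buffer and R-L3 responses | signal = FluxOR thallium-flux fluorescence, kinetic read | schedule = FluxOR dye loading 90 min, compound exposure 20 min, room temperature | control set = buffer and R-L3 controls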

[3] = biological target: Potassium voltage-gated channel subfamily KQT member 2 (Rattus norvegicus) (UniProt O88943); experiment: KCNQ2 thallium flux enhancement – KCNQ2-CHO-K1 cells, selectivity assay for KCNQ1 potentiator project (AID 493009;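 active = mean duplicate potentiation above the buffer control mean plus 5 SD of buffer wells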;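 note: assay conditions were tuned for KCNQ1 rather than KCNQ2 modulators; signal is max minus min fluorescence divided by baseline after thallium stimulus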); details: FluxOR thallium flux fluorescence, at 10 µM; stronger effect = higher value, scaled: buffer 0, activator control 100
Sequence of Potassium voltage-gated channel subfamily KQT member 2 (Rattus norvegicus) (O88943 whole entry, looked up): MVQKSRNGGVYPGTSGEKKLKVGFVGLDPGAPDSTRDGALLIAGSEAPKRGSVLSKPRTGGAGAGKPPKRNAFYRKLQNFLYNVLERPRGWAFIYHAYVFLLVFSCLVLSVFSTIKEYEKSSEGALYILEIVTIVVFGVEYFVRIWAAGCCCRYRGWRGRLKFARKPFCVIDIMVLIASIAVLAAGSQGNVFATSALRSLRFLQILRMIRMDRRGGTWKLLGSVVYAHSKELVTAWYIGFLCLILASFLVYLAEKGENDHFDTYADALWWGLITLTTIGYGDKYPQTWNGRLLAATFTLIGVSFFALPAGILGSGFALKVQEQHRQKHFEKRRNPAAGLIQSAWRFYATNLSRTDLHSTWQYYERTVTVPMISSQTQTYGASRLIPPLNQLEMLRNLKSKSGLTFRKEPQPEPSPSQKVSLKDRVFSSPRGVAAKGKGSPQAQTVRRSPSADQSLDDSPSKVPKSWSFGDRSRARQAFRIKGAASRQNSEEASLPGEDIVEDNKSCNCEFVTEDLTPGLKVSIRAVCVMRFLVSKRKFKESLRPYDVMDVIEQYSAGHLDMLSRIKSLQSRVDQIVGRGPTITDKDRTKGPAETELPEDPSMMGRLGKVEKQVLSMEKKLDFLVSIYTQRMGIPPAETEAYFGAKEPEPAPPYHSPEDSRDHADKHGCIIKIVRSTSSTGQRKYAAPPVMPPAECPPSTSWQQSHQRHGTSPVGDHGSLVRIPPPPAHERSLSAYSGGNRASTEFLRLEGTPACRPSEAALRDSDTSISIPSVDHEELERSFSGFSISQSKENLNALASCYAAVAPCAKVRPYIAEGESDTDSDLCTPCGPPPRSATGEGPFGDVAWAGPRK

[4] = biological target: Potassium voltage-gated channel subfamily KQT member 1 (Homo sapiens) (UniProt P51787); experiment: KCNQ1 activators by electrophysiology – IonWorks patch clamp, KCNQ1-CHO cells, orthogonal assay for KCNQ1 potentiator project, confirmation (AID 493184;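 active = current rise at least 3 SD above the untreated control mean in each of two repeat wells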); details: automated patch clamp current, at 10 µM; stronger effect = higher value
How it was run: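 Assay system – CHO cells carrying KCNQ1 · Medium – pH 7.4 external bath · Probe or stimulus – depolarizing pulse to +40 mV from -90 mV · Compound dosing – one dose, 10 µM final · Measured by – automated perforated-patch electrophysiology · Measure – % potentiation of steady-state current relative to pre-compound · Repeats – two replicates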

[5] = biological target: Potassium voltage-gated channel subfamily E member 1 (Homo sapiens) + Potassium voltage-gated channel subfamily KQT member 1 (Homo sapiens) (UniProt P15382+P51787); experiment: KCNQ1-E1 channel activation – thallium flux, CHO-K1 KCNQ1/E1 cells, selectivity assay for KCNQ1 potentiator project, confirmation (AID 493186;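 active = mean duplicate activation above the buffer control mean plus 5 SD of those controls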); details: FluxOR thallium flux, at 10 µM; stronger effect = higher value
Sequence of Potassium voltage-gated channel subfamily E member 1 (Homo sapiens) + Potassium voltage-gated channel subfamily KQT member 1 (Homo sapiens) (P51787 whole entry, looked up): as the sequence (P51787 whole entry, looked up) above
How it was run: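 Assay system: CHO-K1 cells with KCNQ1/E1 | Dosing: Single compound concentration per well | Incubation: Dye 90 min, compound 20 min, room temperature | Measured by: FluxOR Tl+ flux fluorescence, kinetic read | Controls: Buffer low control, R-L3 high control | Replicates: Duplicate wells per compound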

Measured: potentiation

Cc1cccc(NC(=O)c2cccc(NC(=O)Cc3cccs3)c2)c1
active: [2] 17.5%
inactive: all other assays above

COc1cc2c(cc1NC(=O)CSc1nnc(COc3ccc(Cl)cc3)n1C)oc1ccccc12
active: [2] 49.5%
inactive: all other assays above

CCOC(=O)CNC(=O)N1CCc2ccc(NC(=O)c3ccccc3Cl)cc2C1
inactive: all assays above

S=c1[nH]nc(-c2ccco2)n1/N=C/C(Cl)=C/c1ccccc1
active: [2] 26%
inactive: all other assays above

CSc1nc(SCC(=O)O)c2sc3nc(-c4ccccc4)c4c(c3c2n1)CCC4
active: [2] 30%
inactive: all other assays above

Fc1ccc(/C=N/n2c(C3CCCCC3)n[nH]c2=S)cc1
inactive: all assays above

S=c1[nH]nc(-c2cccs2)n1/N=C/c1cn(-c2ccccc2)nc1-c1ccccc1
active: [2] 22%
inactive: all other assays above

Cc1ccc(C(=O)OCC(=O)NCCC2=CCCCC2)s1
inactive: all assays above

CC(=O)/C(=N/Nc1ccc([N+](=O)[O-])cc1)N1CCCc2ccccc21
inactive: all assays above

O=c1c2ccccc2[nH]c(=S)n1C1CCCCC1
inactive: all assays above

S=c1[nH]nc(-c2ccco2)n1/N=C/c1ccc(Br)s1
inactive: all assays above

COC1(c2ccccc2)NC(=S)NN=C1c1ccccc1 (stereo not given)
inactive: all assays above

COC(=O)c1ccccc1NC(=S)NC(=O)c1ccc(C)cc1
inactive: all assays above

COCc1cc(C)nc(NCCO)c1C#N
inactive: all assays above

O=C(O)CCn1c(-c2ccccc2)cc2ccccc21
inactive: all assays above

OCCN(CCO)c1ccc(C(c2ccccc2Cl)c2ccc(N(CCO)CCO)cc2Cl)c(Cl)c1
active: [2] 34.5%
inactive: all other assays above

CCCCS(=O)(=O)/C=C\C=C/S(=O)(=O)CCCC
inactive: all assays above

O=C(NC(=S)Nc1ccccc1)c1cncc(C#Cc2ccccc2)c1
active: [2] 37%
inactive: all other assays above

O=C(CNc1ccc(Br)cc1)NNC1=NCCC1
active: [3] 142%
inactive: all other assays above

CCOc1cc(CN2CCN(C(=O)CC(C)C)CC2)ccc1OC
active: [2] 23.5%
inactive: all other assays above

CCN(c1ccccc1)S(=O)(=O)c1ccc(NC(=S)NC(=O)c2ccc(Br)o2)cc1
active: [2] 76% | [3] 168%
inactive: all other assays above

Cc1ccc(-c2nnc(SCC(=O)N/N=C/c3ccccc3C(=O)O)n2-c2ccc(Cl)cc2)cc1
inactive: all assays above

O=C(CC(c1ccccc1)c1ccccc1)Nc1ncn[nH]1
inactive: all assays above

COc1cc(OC)c(-n2cc(-c3ccc(Cl)cc3)[nH]c2=O)cc1Cl
inactive: all assays above

CC1CCc2c(sc(NC(=O)C(=O)NCc3ccco3)c2C#N)C1 (stereo not given)
inactive: all assays above

CC(=C/c1ccccc1)/C=N/n1c(-c2ccco2)n[nH]c1=S
inactive: all assays above

Oc1c(/C=N/c2ccccn2)sc2ccccc12
active: [2] 18%
inactive: all other assays above

O=C1c2ccccc2C(=O)C12OC2c1cccc2ccccc12 (stereo not given)
inactive: all assays above

CCc1ccc2oc(C(=O)NC3CCS(=O)(=O)C3)cc(=O)c2c1 (stereo not given)
inactive: all assays above

Oc1ccc(Br)cc1C=Nc1ccc(Cl)cc1
inactive: all assays above

CNC(=O)CC1C(=O)N(c2ccc(Cl)cc2)C(=S)N1CCc1ccc(OC)c(OC)c1 (stereo not given)
inactive: all assays above

COc1ccccc1C(=O)NNC(=O)c1nn(Cc2ccccc2)c(=O)c2ccccc12
inactive: all assays above

CC(c1nccs1)N(C)C(=O)CCc1nnc(Cc2c[nH]c3ccccc23)o1 (stereo not given)
inactive: all assays above

Cc1ccc(C(=O)NC(=S)NNC(=O)COc2ccc([N+](=O)[O-])cc2)cc1
active: [2] 19.5%
inactive: all other assays above

O=c1c2ccccc2oc2cc(NCCCN3CCOCC3)ccc12
active: [2] 29.5%
inactive: all other assays above

O=C(CNC(=S)NC(=O)c1ccc(Br)o1)c1ccccc1
inactive: all assays above

COc1ccccc1OCCCc1c(C)n[nH]c1C
inactive: all assays above

CN(C1CCCCC1)S(=O)(=O)c1ccc(NC(=S)NC(=O)c2cccs2)cc1
active: [2] 30% | [3] 155%
inactive: all other assays above

S=C(NCCc1ccccc1)N1CCn2cccc2C1c1cccnc1 (stereo not given)
active: [2] 18.5%
inactive: all other assays above

COc1ccc(-n2ccnc(SCC(=O)NC3CCCC3)c2=O)cc1OC
inactive: all assays above

Cc1ccc(C(=O)NC(=S)N2CCN(c3ccccc3F)CC2)cc1
inactive: all assays above

CCCCOC(=O)c1ccc(NC(=S)NC(=O)c2ccco2)cc1
inactive: all assays above

Cc1ccc(C(=O)NC(=S)N2CCN(c3cc(C)ccc3C)CC2)cc1
active: [2] 50%
inactive: all other assays above

COc1cc(OC)cc(C(=O)N2CC(=O)Nc3ccccc32)c1
inactive: all assays above

CC(c1ccccc1)c1nnc(N)s1 (stereo not given)
inactive: all assays above

Cc1cc(C)nc(N/N=C/c2cccc3ccccc23)n1
inactive: all assays above

COc1ccccc1NC(=O)CC1C(=O)NCCN1C(=O)Nc1ccc(Cl)c(Cl)c1 (stereo not given)
active: [2] 37.5% | [3] 157%
inactive: all other assays above

COc1ccc(C2c3ccc4ccccc4c3Oc3ncn(CCN4CCOCC4)c(=N)c32)cc1OC (stereo not given)
inactive: all assays above

NS(=O)(=O)c1ccc(Sc2ccc3c(c2)CCC3)nc1
active: [2] 22.5%
inactive: all other assays above

CCN1CCN(C(c2ccccn2)c2c(NC(=O)c3ccccc3)sc(C)c2C)CC1 (stereo not given)
inactive: all assays above

CCOC(=O)COc1cc(-n2c(=S)[nH]c3cc(OC)c(OC)cc3c2=O)c(Cl)cc1Cl
active: [2] 31.5%
inactive: all other assays above

O=C(NC(=S)Nc1cc(C(F)(F)F)ccc1N1CCOCC1)c1sc2ccccc2c1Cl
inactive: all assays above

CCC(C)N(C(=O)COC(=O)c1cc([N+](=O)[O-])ccc1N1CCOCC1)C1CCS(=O)(=O)C1 (stereo not given)
inactive: all assays above

Cc1[nH]nc(SCC(=O)N2CCCCC2)c1[N+](=O)[O-]
inactive: all assays above

C/C(=N\Nc1nc(C)c(C)s1)c1ccc([N+](=O)[O-])cc1
active: [2] 43% | [3] 150%
inactive: all other assays above

Cn1cc(C(=O)N/N=C/c2ccc([N+](=O)[O-])cc2)c2ccccc21
inactive: all assays above

COc1ccc(C2(C)CC(C)(C)Nc3ccccc32)cc1 (stereo not given)
active: [2] 68.5%
inactive: all other assays above

O=C(NCCCN1CCCC1)c1ccc2c(c1)N(Cc1ccccc1)CCS2
inactive: all assays above

CCOC(=O)N1CCC(NC(=O)c2cc(C(=O)NCc3ccc(F)cc3)ccc2CO)CC1
inactive: all assays above

O=C(NCc1ccccc1)c1ccc2c(c1)C(=O)N(Cc1cccnc1)C2=O
active: [2] 17.5%
inactive: all other assays above

O=C1CCCCCN1Sc1ccccc1
active: [2] 18.5%
inactive: all other assays above

Cc1ccc2[nH]c(=O)c(CN(CCCN(C)C)C(=S)NCCc3ccccc3)cc2c1
inactive: all assays above
